Compound activity from PubChem.
Rows were chosen to be rich in hits. Some 4% of all compounds tested hit in one or more screens of this group.
RAM network inh: yeast RAM network inhibition; 190,000 compounds, 1.8% hits; S. cerevisiae dse1pr::URA3 reporter, 5-FOA growth OD615, 2 d; analog-sensitive cbk1-as2 kinase mutant strain; AID 868; inhibition, % at 50 µM;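 active means inhibition above a set limit, 3 SD over mean compound inhibition, cut at about 8.4% in these data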;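 further: 0% = DMSO-only wells with no growth and 100% = 10 µM 1-NA-PP1 full growth; inhibition rescues growth on 5-FOA so higher OD means more RAM inhibition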
Measles CPE: protection of cells from measles virus. protection (pct of control), % at 4 µM. Measles virus-infected cells, CPE protection, absorbance. 140,000 compounds, 1.5% hits; in the data active means protection mostly above about 24%, no sharp cut-off; inactive means mostly below about 26%
MDM2 E3 inh: blocks human Mdm2 ubiquitin ligase activity; Q00987; cell-based MDM2 ubiquitination luciferase reporter, 2 h; 0 = plate control, 100 = twice control, blank-subtracted; signal enhancement, % at 5 µM; 210,000 compounds, 0.11% hits;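 active means signal enhancement of 30% or more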;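 further: luminescence tracks abundance of the self-degrading MDM2-luciferase fusion protein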
Target sequence (Q00987 whole entry, looked up, the tested form may be a part): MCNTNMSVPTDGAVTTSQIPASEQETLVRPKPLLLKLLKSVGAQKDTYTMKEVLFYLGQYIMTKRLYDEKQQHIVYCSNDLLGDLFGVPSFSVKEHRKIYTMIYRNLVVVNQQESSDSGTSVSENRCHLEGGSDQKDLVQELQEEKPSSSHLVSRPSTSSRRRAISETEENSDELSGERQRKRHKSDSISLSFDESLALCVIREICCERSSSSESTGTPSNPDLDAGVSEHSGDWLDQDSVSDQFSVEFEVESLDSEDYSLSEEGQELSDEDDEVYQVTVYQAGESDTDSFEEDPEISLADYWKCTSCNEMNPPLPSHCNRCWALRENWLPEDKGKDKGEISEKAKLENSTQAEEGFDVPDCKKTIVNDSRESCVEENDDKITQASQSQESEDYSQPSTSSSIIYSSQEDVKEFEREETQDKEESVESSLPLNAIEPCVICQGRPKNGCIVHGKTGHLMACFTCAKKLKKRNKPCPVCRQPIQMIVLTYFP
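Test system: stable mammalian line carrying autodegrading MDM2–luciferase fusion reporter; quantity: 2000 cells in each well; times: 4 h cell settling then 2 h compound exposure, 37 °C; detection: luminescence with SteadyLite reagent, 15 min at room temperature; evaluation: percent signal gain over controls, blank-subtracted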
BB579 growth dn: chemicals that inhibit yeast BB579 growth in restrictive medium (lifespan-shortening candidates) | S. cerevisiae BB579 growth, OD615, 48 h | inhibition, % at 10 µM | 140,000 compounds, 0.51% hits;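 active means inhibition above a set limit, 3 SD over the mean compound inhibition, cut at about 44% in these data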
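Assay system – yeast BB579 (DeaD) · Dosing – single compound dose of 10 µM, 0.25% DMSO final · Detection – OD615 turbidity measurement · Buffer or medium – CSMM-D restrictive synthetic medium containing dextrose (glucose) · Benchmarks – positive control amphotericin B 10 µg/mL · Incubation – 48 h exposure, 30 °C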
Insulin prom inh: TRM-6 insulin promoter activity inhibition. TRM-6 cells, insulin promoter-eGFP reporter, imaging; reporter expression induced with tamoxifen. 130,000 compounds, 0.9% hits. inhibition, % at 2 µM;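 active means inhibition above the mean plus 3 SD, with well images judged a real hit on visual review, cut at about 60% in these data, passing the limit was not always enough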
Yeast life ext: yeast lifespan extension; 130,000 compounds, 0.68% hits; S. cerevisiae growth with nicotinamide, OD615; deaD strain in restrictive glucose medium; inhibition of the nicotinamide effect, % at 10 µM; AID 775;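 active means inhibition above a set limit, placed 3 SD over the median of all compounds, cut at about 26% in these data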;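 further: 0% = nicotinamide-treated wells and 100% = cells grown without nicotinamide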
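assay system = DeaD-strain S. cerevisiae | buffer or medium = restrictive glucose medium | reagent = 1.5 mM nicotinamide | compound = 10 µM single point, 0.25% DMSO | incubation = 48 h compound exposure at 30 °C, humidified | signal = OD615 measurement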
Starred values were filed as active, the others as inactive; i = inactive; / = not tested or not shown.

SMILES	RAM network inh	Measles CPE	MDM2 E3 inh	BB579 growth dn	Insulin prom inh	Yeast life ext
Cc1noc(C)c1CS(=O)(=O)c1ccc(Br)cc1	1	3	-19	1	3	56*
O=C(NNC(=O)c1cccs1)c1ccc(S(=O)(=O)N2CCCCC2)cc1	-1	26*	-5	-1	-15	9
O=C(O)c1cc2c(s1)-c1ccccc1OC2	0	26	-5	43	/	-24
c1ccc2c(c1)OCCOCCOCCOCCOc1ccccc1OCCOCCOCCO2	1	47*	-11	-32	-161	3
Cc1ccc2nc(SC(C)C(=O)N3CCOCC3)[nH]c2c1 (stereo not drawn)	1	/	-11	/	/	/
CC(=O)N1CCN(c2ccc(OC[C@H]3CO[C@](Cn4ccnc4)(c4ccc(Cl)cc4Cl)O3)cc2)CC1	1	19	/	93*	0	-7
COc1ccc(C2C(C(=O)O)CC(=O)N2C2CCCCC2)cc1 (stereo not drawn)	1	48*	-9	-9	-200	-4
CCCC1=NN(c2ccc([N+](=O)[O-])cc2)C(=O)/C1=C\N(C)C	7	32*	-5	-32	25	-7
Cn1c(=O)[nH]c(=O)c2c1nc(CN1CCN(c3cccc(Cl)c3)CC1)n2CCCc1ccccc1	9.5*	18	-10	-37	/	-9
CCOc1cc(/C=C(\C#N)C(=O)NCc2cccnc2)ccc1O	1	/	-6	/	-24	/
CCOc1ccccc1NC(=O)CCN(c1ccc(C)cc1)S(=O)(=O)c1ccccc1	9.2*	4	-12	-17	5	-1
CN(Cc1ccccc1)C(=O)c1nc2ccccn2c1CN1CCC(N2CCOCC2)CC1	/	/	1	/	/	/
CCN1C(=O)c2cccc3c(NC(=O)c4cccc(N5C(=O)CCC5=O)c4)ccc1c23	9.3*	7	4	-48	/	-3
O=C(NC(=S)Nc1ccc(S(=O)(=O)N2CCCCC2)cc1)c1cccs1	7	13	1	-37	-27	-1
C/C(=N\NC(=O)c1nn(C)c(C)c1Br)c1ccc(NC(=O)c2ccc(C)s2)cc1	9.2*	/	-3	/	/	/
COc1cccc(OC)c1NC(=O)CN1CCC(NC(=O)c2cccc(F)c2)CC1	0	9	-10	-25	14	/
Fc1ccc(N/N=C2/CC(c3ccccc3)Oc3ccccc32)c(F)c1 (stereo not drawn)	3	20	0	86*	-16	-7
CCOc1cc(C(=O)Nc2ccc3c4c(cccc24)C(=O)N3CC)cc(OCC)c1OCC	4	6	11	-33	1	-8
Cc1ccc(S(=O)(=O)Cc2c(C)noc2C)cc1	1	21	-19	-52	26	-7
Cc1ccc(NC(=O)ON=C2CCCC2)cc1	0	43*	-28	95*	-11	-13
CC(Sc1nc(-c2ccccc2)cc(C(F)(F)F)n1)C(=O)Nc1sc2c(c1C(N)=O)CCC2 (stereo not drawn)	1	5	-4	-14	-3	0
O=C(NCCCn1ccnc1)C(=O)c1c[nH]c2ccccc12	0	/	5	/	10	/
OCC1(CCc2ccccc2)CCN(Cc2cccn2-c2cccnc2)CC1	3	/	-10	/	/	/
COc1ccc2c(C(=O)CN3CCN(c4ccccc4)CC3)c[nH]c2c1	0	28*	-13	2	-94	-3
CCOC(=O)Cc1c(Sc2ccccc2)c2cc(C)ccc2n1C	2	6	-9	0	/	2
SMILES	RAM network inh	Measles CPE	MDM2 E3 inh	BB579 growth dn	Insulin prom inh	Yeast life ext
O=C(CC(=O)c1cc(Cl)ccc1O)c1ccccc1	2	11	3	82*	-40	-12
Nc1c([N+](=O)[O-])cnnc1-c1ccccc1	2	11	-1	-21	/	3
COc1ccc(NC(=O)c2cccnc2Nc2ccc(OC)cc2)cc1	1	18	-9	-26	74*	-9
Cn1c(=O)c(=O)n(C)c2cc(S(=O)(=O)N3CCCC3C(=O)NCc3cccnc3)ccc21 (stereo not drawn)	/	/	0	/	/	/
COc1ccc(Nc2ncccc2C(=O)Nc2ccccc2)cc1	1	5	-12	-49	50	-16
Cc1nc2ccccc2c2c1C(=O)N(C)C2=O	0	11	-19	66*	14	-9
CCCCn1c(SCC(=O)NC(C)CC)nc2ccc(N3CCOCC3)cc2c1=O (stereo not drawn)	3	16	-10	-90	-9	-12
Cc1cc(F)ccc1NCC(=O)Nc1ccccc1Br	-2	50*	-5	0	/	-6
CN1c2ccccc2C(C)(C)C12CC(c1ccc(S(=O)(=O)N3CCCCC3)cc1)=NO2 (stereo not drawn)	3	63*	-12	-34	54	6
CN1C(=O)C2(OCC(COc3ccc(Cl)cc3)O2)c2ccccc21 (stereo not drawn)	5	2	17	-50	-7	-9
O=C(NC1CCCCCC1)C1CC(=O)N(Cc2ccccc2)C1 (stereo not drawn)	-1	19	-3	-14	/	2
CC(=O)CC(c1ccc([N+](=O)[O-])cc1)c1c(O)c2ccccc2oc1=O (stereo not drawn)	0	36*	-78	-34	17	-5
CSc1cccc(NC(=S)N2CCC(N(C)C3CCCC3)CC2)c1	1	/	1	/	-64	/
CN1c2ccccc2C(C)(C)C12CC(c1cccc(S(=O)(=O)N3CCCC3)c1)=NO2 (stereo not drawn)	2	54*	-2	5	27	2
O=C(c1nc2ncccn2n1)N1CCN(c2ccc(F)cc2)CC1	1	34	-10	6	-32	-13
CCOc1ccccc1OCCCOc1ccc(C)cc1Br	2	33*	-19	7	/	-13
CCOc1nc(-c2ccccc2)ccc1-c1noc(-c2ccncc2)n1	0	6	-21	-15	/	-11
COc1ccccc1C1=NOC(COC(=O)c2ccc([N+](=O)[O-])cc2)C1 (stereo not drawn)	/	/	-14	/	/	/
O=C(OCc1cccc([N+](=O)[O-])c1)c1ccc2ccccc2n1	9.6*	/	1	/	/	/
COc1cc(-c2ccc(NC(=O)CN3CCCCC3)c(OC)c2)ccc1NC(=O)CN1CCCCC1	/	/	/	/	-19	/
Cn1c(=O)c2c(nc(Br)n2CCCc2ccccc2)n(C)c1=O	1	3	5	-25	14	-9
CC(Sc1nc(-c2ccccc2)cc(C(F)(F)F)n1)C(=O)Nc1sc2c(c1C#N)CCC2 (stereo not drawn)	10.0*	1	-9	-31	21	1
O=C(Nc1ccc(Cl)cc1)c1ccc(-n2cccn2)c([N+](=O)[O-])c1	1	4	38*	-31	19	-18
O=C(O)c1cccc(NC(=S)N/N=C/c2ccccn2)c1	3	/	-56	/	/	/
C(=C\c1nc(-c2cccnc2)no1)/c1ccccc1	1	/	-25	/	70*	/
O=C(COC(=O)c1cncc(Br)c1)NC1CCCCCC1	1	/	-10	/	/	/
O=C(O)C1CC(=O)N(C2CCCCC2)C1c1ccccc1 (stereo not drawn)	1	2	-13	-8	-67	1
CCS(=O)(=O)n1nc(-c2ccc(Cl)cc2)nc1SCc1ccccc1	-2	1	6	75*	-44	/
CCSc1nc(N)c2c3c(sc2n1)CN(C)CC3	1	44*	-18	-7	/	-11
COc1ccc2c(C(=O)CN3CCSCC3)c[nH]c2c1	/	/	-12	/	/	/
